Our source for the IC50 and CC50 values is publication PMC11377146 (International Journal for Parasitology: Drugs and Drug …, 2024).

Several values for one entry are separate records, joined by “and”; a condition that tells them apart may be missing. Identical values can stand only once.

For data set [1], the system named is G. duodenalis trophozoite stage. The data set can be described thus: In vitro antigiardial assay. As to conditions: Giardia duodenalis, 48 h, G. duodenalis trophozoites. The data set is classed as cell-based. Summed up:
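Log-phase trophozoites grown in modified TYI-S-33 at 37 °C, harvested by chilling on ice, counted. DMSO stocks diluted two-fold serially; 2 × 10^5 trophozoites/well; metronidazole positive control. Incubated 48 h at 37 °C, anaerobic. BacTiter-Glo added, 20 min at 37 °C, luminescence read. Survival = medium-blank-corrected signal vs untreated; triplicates. SI = Caco-2 CC50 / IC50.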

The next data set is described as follows: Cytotoxicity. The format is cell-based. As to conditions: human, Caco-2 cells. Summed up:
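Caco-2 cells grown 24 h in EMEM + 10% FBS, 37 °C, 5% CO2. Test compound (10 ng/ml–100 μg/ml, in EMEM with 0.5% DMSO) applied for 24 h. MTT (5 mg/ml stock) added for 4 h, formazan dissolved in 4 mM HCl/0.1% Nonidet P-40 in isopropanol. A590 read, 620 nm reference. Viability relative to untreated wells; CC50 from curve fit.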

A further data set relates to 3D7 parasite line. As to conditions: ref Whittell et al., 2011; cited from earlier work.

In general, IC50 refers to the midpoint of a concentration-inhibition curve. What is called CC50 is the concentration that lowers cell viability or growth by half. Low readings indicate harm at low concentration, high ones better tolerance by the cells. For the molecule `Cc1ncc([N+](=O)[O-])n1CCO` [Metronidazole, metronidazole], the IC50 in data set [1] was 2.01 µg/mL and 11.7 µM. The 50% cytotoxic concentration (CC50) at 24 h in “Cytotoxicity” is > 100 µg/mL and > 100 µM. Regarding `Cn1cc2c3ccccc3nc-2c2ccccc21` [isocryptolepine, Isocryptolepine], the IC50 with 3D7 parasite line is 665 nM.
